Experiments:
[1] = Cytotoxicity against Vero cells at 100 uM after 3 days; format: cell-based; details: chlorocebus sabaeus
How it was run: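 Confluent Vero monolayers given serial compound dilutions; incubated 3 days at 37°C, humidified CO2 atmosphere; cultures inspected microscopically for altered morphology. MCC = concentration causing microscopic alteration of mock-infected cultures at day 3.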

[2] = Inhibition of human TMPK expressed in Escherichia coli by spectrophotometric assay
Thymidylate kinase = biological target: T1, Thymidylate kinase (Mycobacterium tuberculosis, UniProt P9WKE1); test: Inhibition of Mycobacterium tuberculosis TMPK expressed in Escherichia coli by spectrophotometric assay
T1 sequence (P9WKE1 whole entry): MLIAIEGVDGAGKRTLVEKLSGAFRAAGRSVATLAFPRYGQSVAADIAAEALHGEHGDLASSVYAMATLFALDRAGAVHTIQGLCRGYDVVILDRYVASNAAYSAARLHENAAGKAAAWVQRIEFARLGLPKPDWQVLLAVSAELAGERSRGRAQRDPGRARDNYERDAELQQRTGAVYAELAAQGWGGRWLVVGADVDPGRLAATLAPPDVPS
How it was run: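 Recombinant mycobacterial and human TMPK, both expressed in E. coli, run in an NADH-coupled assay (pyruvate kinase, lactate dehydrogenase, nucleoside diphosphate kinase, 2 units each) read at 334 nm. ATP 0.5 mM and dTMP 0.05 mM held constant; analogues 0.01–2 mM; Ki determined for each enzyme.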

[3] = system: Mycobacterium tuberculosis; test: Growth inhibition of Mycobacterium tuberculosis H37Rv at 6.25 ug/mL by MABA assay; format: functional
How it was run: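 Single-concentration screen in BACTEC 12B medium using the Microplate Alamar Blue Assay; percent inhibition recorded.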

Row | Structure (SMILES) | MCC at 72 h, up to 100 µM [1] [µM] | Ki [2] [µM] | Ki (Thymidylate kinase) [µM] | inhibition at 6.25 µg/mL [3] [%]
1 | Cc1cn([C@@H]2C[C@H](O)[C@@H](CNC(=S)NCCc3ccccc3)O2)c(=O)[nH]c1=O | > 100 | > 800 | 3.8 | –
2 | Cc1cn([C@@H]2C[C@H](O)[C@@H](CNC(=S)Nc3ccc(Cl)c(Cl)c3)O2)c(=O)[nH]c1=O | > 100 | 274 | 1 | 38
3 | Cc1cn([C@@H]2C[C@H](O)[C@@H](CNC(=S)Nc3ccc(N4CCOCC4)cc3)O2)c(=O)[nH]c1=O | – | – | 19.2 | –
4 | Cc1cn([C@@H]2C[C@H](O)[C@@H](CNC(=S)NC34CC5CC(CC(C5)C3)C4)O2)c(=O)[nH]c1=O | > 100 | – | 15 | –
5 | Cc1cn([C@@H]2C[C@H](O)[C@@H](CNC(=O)c3ccccc3)O2)c(=O)[nH]c1=O | – | – | 35 | –
6 | Cc1cn(COCCNC(=S)Nc2ccccc2)c(=O)[nH]c1=O | > 100 | – | 260 | –
7 | Cc1cn([C@@H]2C[C@H](O)[C@@H](CN=[N+]=[N-])O2)c(=O)[nH]c1=O | – | – | 26.5 | –
8 | Cc1cn([C@H]2C[C@H](CNC(=S)Nc3ccc(Cl)cc3)[C@@H](CO)O2)c(=O)[nH]c1=O | > 100 | – | 21 | –
9 | COc1ccc(NC(=S)NC[C@H]2C[C@H](n3cc(C)c(=O)[nH]c3=O)O[C@@H]2CO)cc1 | > 100 | – | 46 | –
10 | Cc1cn([C@H]2C[C@H](CNC(=S)Nc3ccc(Cl)c(Cl)c3)[C@@H](CO)O2)c(=O)[nH]c1=O | > 100 | – | 7.2 | –
11 | Cc1cn([C@H]2C[C@H](CNC(=S)Nc3ccc(OCc4ccccc4)cc3)[C@@H](CO)O2)c(=O)[nH]c1=O | > 100 | – | 12 | –
12 | Cc1cn([C@@H]2C[C@H](O)[C@@H](CNC(=S)NC(=O)c3ccccc3)O2)c(=O)[nH]c1=O | – | – | 7.2 | –
13 | Cc1cn([C@@H]2C[C@H](O)[C@@H](CNC(=S)NCc3ccccc3)O2)c(=O)[nH]c1=O | – | – | 5.4 | –
14 | Cc1cn([C@@H]2CC[C@@H](CNC(=S)Nc3ccc(Cl)c(C(F)(F)F)c3)O2)c(=O)[nH]c1=O | – | > 500 | 2.3 | 34
15 | Cc1cn([C@@H]2C[C@H](O)[C@@H](CNC(=O)Nc3ccc(Cl)c(Cl)c3)O2)c(=O)[nH]c1=O | – | 116 | 1.1 | 41
16 | Cc1cn([C@@H]2C[C@@H](CNC(=O)NC[C@H]3C[C@H](n4cc(C)c(=O)[nH]c4=O)O[C@@H]3CO)[C@H](CO)O2)c(=O)[nH]c1=O | – | > 1000 | 37 | –

Row | Structure (SMILES) | MCC at 72 h, up to 100 µM [1] [µM] | Ki [2] [µM] | Ki (Thymidylate kinase) [µM] | inhibition at 6.25 µg/mL [3] [%]
17 | Cc1cn([C@@H]2C[C@H](O)[C@@H](CNC(=O)Nc3ccc(Cl)c(C(F)(F)F)c3)O2)c(=O)[nH]c1=O | – | 166 | 1.9 | 49
18 | Cc1cn([C@H]2C[C@H](CNC(=S)Nc3ccccc3)[C@@H](CO)O2)c(=O)[nH]c1=O | – | – | 69 | –
19 | Cc1cn([C@@H]2C[C@H](O)[C@@H](CNC(=S)Nc3ccc(Cl)c(C(F)(F)F)c3)O2)c(=O)[nH]c1=O | > 100 | 362 | 0.6 | 39
20 | COc1ccc(NC(=S)NC[C@H]2O[C@H](n3cc(C)c(=O)[nH]c3=O)C[C@@H]2O)cc1 | – | – | 10 | –
21 | Cc1cn([C@@H]2C[C@H](O)[C@@H](CNC(=S)NCc3ccc(Cl)c(C(F)(F)F)c3)O2)c(=O)[nH]c1=O | > 100 | 50 | 2.6 | –
22 | Cc1cn([C@@H]2C=C[C@@H](CNC(=S)Nc3ccc(Cl)c(C(F)(F)F)c3)O2)c(=O)[nH]c1=O | – | 190 | 3.8 | 55
23 | Cc1cn([C@@H]2C[C@H](O)[C@@H](CNC(=S)Nc3ccccc3)O2)c(=O)[nH]c1=O | > 100 | – | 16 | –
24 | Cc1ccc(NC(=S)NC[C@H]2O[C@H](n3cc(C)c(=O)[nH]c3=O)C[C@@H]2O)cc1 | – | – | 7.8 | –
25 | Cc1ccc(NC(=S)NC[C@H]2C[C@H](n3cc(C)c(=O)[nH]c3=O)O[C@@H]2CO)cc1 | > 100 | – | 36 | –
26 | Cc1cn([C@@H]2C[C@H](O)[C@@H](CNC(=S)NCCc3ccc(Cl)c(Cl)c3)O2)c(=O)[nH]c1=O | > 100 | 79 | 2.2 | –
27 | Cc1cn([C@@H]2C[C@H](O)[C@@H](CNC(=S)Nc3ccc4c(c3)C(=O)OC43c4ccc(O)cc4Oc4cc(O)ccc43)O2)c(=O)[nH]c1=O | – | – | 5.4 | –
28 | Cc1cn(COCCNC(=S)Nc2ccc(Cl)c(C(F)(F)F)c2)c(=O)[nH]c1=O | 100 | – | 37 | 34
29 | Cc1cn([C@@H]2C[C@H](O)[C@@H](CNC(=S)NC(c3ccccc3)c3ccccc3)O2)c(=O)[nH]c1=O | > 100 | > 500 | 4.9 | –
30 | Cc1cn([C@@H]2C[C@H](O)[C@@H](CN)O2)c(=O)[nH]c1=O | – | – | 16 | –
31 | Cc1cn([C@H]2C[C@H](CNC(=S)Nc3ccc(Cl)c(C(F)(F)F)c3)[C@@H](CO)O2)c(=O)[nH]c1=O | > 100 | > 1000 | 5 | –
32 | Cc1cn([C@@H]2C[C@H](O)[C@@H](CNC(=S)Nc3ccc(Cl)cc3)O2)c(=O)[nH]c1=O | – | > 1000 | 3.2 | –
